# Activity calls are given as the source filed them. The calls are words filed in the database; no cut-off is given here.
# Key:
# Staphylococcus aureus [1] = experiment: Antibacterial activity against erythromycin-susceptible Staphylococcus aureus ATCC 25923 incubated for 24 hrs by broth dilution method; format: functional; settings: ATCC 25923, 24 h
# Method in brief: (§1)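 CLSI broth microdilution in cation-adjusted Mueller-Hinton broth. Twofold dilutions spanned 0.25–128 or 0.5–256 µg/mL, with CAM and AZM as controls. Log-phase bacteria were added and incubated 24 h at 37 °C. MIC was read by turbidity as the concentration of the last clear well.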
# Streptococcus pyogenes [2] = experiment: Antibacterial activity against erythromycin-susceptible Streptococcus pyogenes 1 clinical isolate incubated for 24 hrs by broth dilution method; format: functional; method in brief: as §1
# Escherichia coli = experiment: Antibacterial activity against penicillin-susceptible Escherichia coli ATCC 25922 incubated for 24 hrs by broth dilution method; format: functional; settings: ATCC 25922, 24 h; method in brief: as §1
# Pseudomonas aeruginosa = experiment: Antibacterial activity against penicillin-susceptible Pseudomonas aeruginosa ATCC 27853 incubated for 24 hrs by broth dilution method; format: functional; settings: ATCC 27853, 24 h; method in brief: as §1
# Bacillus subtilis = experiment: Antibacterial activity against penicillin-susceptible Bacillus subtilis ATCC 9372 incubated for 24 hrs by broth dilution method; format: functional; settings: ATCC 9372, 24 h; method in brief: as §1
# Staphylococcus aureus [3] = experiment: Antibacterial activity against penicillin-resistant Staphylococcus aureus ATCC 31007 incubated for 24 hrs by broth dilution method; format: functional; settings: ATCC 31007, 24 h
# Staphylococcus aureus [4] = experiment: Antibacterial activity against methicillin-resistant Staphylococcus aureus ATCC 43300 incubated for 24 hrs by broth dilution method; format: functional; settings: ATCC 43300, 24 h
# Streptococcus pneumoniae [5] = experiment: Antibacterial activity against erythromycin-resistant Streptococcus pneumoniae B1 expressing the ermB incubated for 24 hrs by broth dilution method; format: functional
# Streptococcus pneumoniae [6] = experiment: Antibacterial activity against erythromycin-resistant Streptococcus pneumoniae AB11 expressing the ermB and mefA incubated for 24 hrs by broth dilution method; format: functional
# Streptococcus pyogenes [7] = experiment: Antibacterial activity against erythromycin-resistant Streptococcus pyogenes 2 clinical isolate incubated for 24 hrs by broth dilution method; format: functional
# [8] = Cytotoxicity against human MCF7 cells assessed as viable cells at 64 to 128 ug/ml incubated for 24 hrs by MTT assay relative to control; format: cell-based; settings: read-out: Activity
# Method in brief: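 MCF-7 cells were seeded at 10^4 cells/well and allowed to settle overnight. Compound was added for 24 h, with CAM as control and DMSO as vehicle control. MTT (5 mg/mL stock) was then added for 4 h at 37 °C, formazan dissolved in DMSO for 10 min, and absorbance read at 570 nm. Read-out was percent viable cells.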
# Staphylococcus aureus [9] = experiment: Bactericidal activity against erythromycin-susceptible Staphylococcus aureus ATCC 25923 incubated for 24 hrs followed by re-plating on tryptic soy agar plates for 24 hrs by broth microdilution assay; format: functional; settings: ATCC 25923, 24 h
# Method in brief: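 Built on the broth microdilution MIC set-up (CAMH, 24 h, 37 °C). After 24 h, contents of clear wells were plated on tryptic soy agar and incubated 24 h at 37 °C. MBC was taken as the lowest concentration giving no colonies.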
# Staphylococcus aureus [10] = experiment: Ratio of MBC to MIC for erythromycin-susceptible Staphylococcus aureus ATCC 25923; format: functional
# Streptococcus pneumoniae [11] = experiment: Bactericidal activity against erythromycin-resistant Streptococcus pneumoniae AB11 expressing the ermB and mefA incubated for 24 hrs followed by re-plating on tryptic soy agar plates for 24 hrs by broth microdilution assay; format: functional
# Method in brief: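 Follows the 24 h, 37 °C CAMH broth microdilution MIC plate; contents of clear wells plated onto tryptic soy agar and incubated 24 h at 37 °C; MBC taken as the lowest concentration giving no colonies.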
# Streptococcus pneumoniae [12] = experiment: Ratio of MBC to MIC for erythromycin-resistant Streptococcus pneumoniae AB11 expressing the ermB and mefA; format: functional
# Streptococcus pneumoniae [13] = experiment: Bactericidal activity against erythromycin-resistant Streptococcus pneumoniae AB11 expressing the ermB and mefA at 1 to 4 times MIC incubated for up to 9 hrs by time-kill curve assay; format: functional, organism-based
# Streptococcus pneumoniae [14] = experiment: Bacteriostatic activity against erythromycin-resistant Streptococcus pneumoniae AB11 expressing the ermB and mefA at 1 to 4 times MIC incubated for 9 to 24 hrs by time-kill curve assay; format: functional, organism-based
# Streptococcus pneumoniae [15] = experiment: Bacteriostatic activity against erythromycin-resistant Streptococcus pneumoniae AB11 expressing the ermB and mefA by time-kill curve assay; format: functional, organism-based
# Staphylococcus aureus [16] = experiment: Ratio of MIC for CAM to MIC for test compound for antibacterial activity against penicillin-resistant Staphylococcus aureus ATCC 31007 incubated for 24 hrs by broth dilution method; format: functional
# Method in brief: (§2)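 Ratio of clarithromycin MIC to compound MIC. Both MICs come from CLSI broth microdilution in cation-adjusted Mueller-Hinton broth with 2-fold dilutions, log-phase inoculum and 24 h at 37 °C, read by turbidity as the last clear well.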
# Streptococcus pneumoniae [17] = experiment: Ratio of MIC for CAM to MIC for test compound for antibacterial activity against erythromycin-resistant Streptococcus pneumoniae AB11 expressing the ermB and mefA incubated for 24 hrs by broth dilution method; format: functional; method in brief: as §2
# Streptococcus pyogenes [18] = experiment: Ratio of MIC for CAM to MIC for test compound for antibacterial activity against erythromycin-resistant Streptococcus pyogenes 2 clinical isolate incubated for 24 hrs by broth dilution method; format: functional; method in brief: as §2
# Staphylococcus aureus [19] = experiment: Ratio of MIC for CAM to MIC for test compound for antibacterial activity against methicillin-resistant Staphylococcus aureus ATCC 43300 incubated for 24 hrs by broth dilution method; format: functional; method in brief: as §2
# Streptococcus pneumoniae [20] = experiment: Ratio of MIC for CAM to MIC for test compound for antibacterial activity against erythromycin-resistant Streptococcus pneumoniae B1 expressing the ermB incubated for 24 hrs by broth dilution method; format: functional; method in brief: as §2
Compound,MIC (Staphylococcus aureus [1]) [µg/mL],MIC (Streptococcus pyogenes [2]) [µg/mL],MIC (Escherichia coli) [µg/mL],MIC (Pseudomonas aeruginosa) [µg/mL],MIC (Bacillus subtilis) [µg/mL],MIC (Staphylococcus aureus [3]) [µg/mL],MIC (Staphylococcus aureus [4]) [µg/mL],MIC (Streptococcus pneumoniae [5]) [µg/mL],MIC (Streptococcus pneumoniae [6]) [µg/mL],MIC (Streptococcus pyogenes [7]) [µg/mL],viability at 24 h [8] [%],MBC (Staphylococcus aureus [9]) [µg/mL],Ratio (Staphylococcus aureus [10]),MBC (Streptococcus pneumoniae [11]) [µg/mL],Ratio (Streptococcus pneumoniae [12]),Ratio (Staphylococcus aureus [16]),Ratio (Streptococcus pneumoniae [17]),Ratio (Streptococcus pyogenes [18]),Ratio (Staphylococcus aureus [19]),Ratio (Streptococcus pneumoniae [20]),other results
CO[C@]1(C)C[C@@H](C)[C@H](O)[C@H](C)CN(C)C[C@H](COCc2cn(-c3ccccc3)nn2)OC(=O)[C@H](C)[C@@H](O[C@H]2C[C@@](C)(OC)[C@@H](O)[C@H](C)O2)[C@H](C)[C@H]1O[C@@H]1O[C@H](C)C[C@H](N(C)C)[C@H]1O,≤ 0.25,0.25,64,16,≤ 0.25,> 256,> 256,> 256,128,128,60,128,>512,–,–,–,–,–,–,–,–
CCCCc1ccc(-c2cn(C[C@@H]3CN(C)C[C@@H](C)[C@@H](O)[C@H](C)C[C@@](C)(OC)[C@H](O[C@@H]4O[C@H](C)C[C@H](N(C)C)[C@H]4O)[C@@H](C)[C@H](O[C@H]4C[C@@](C)(OC)[C@@H](O)[C@H](C)O4)[C@@H](C)C(=O)O3)nn2)cc1,8,8,> 128,> 128,32,8,8,64,8,8,–,–,–,64,8,–,–,–,–,–,Activity (Streptococcus pneumoniae [13]): Active; Activity (Streptococcus pneumoniae [14]): Active; Activity (Streptococcus pneumoniae [15]): Dose-dependent effect
CCCc1ccc(-n2cc(COC[C@@H]3CN(C)C[C@@H](C)[C@@H](O)[C@H](C)C[C@@](C)(OC)[C@H](O[C@@H]4O[C@H](C)C[C@H](N(C)C)[C@H]4O)[C@@H](C)[C@H](O[C@H]4C[C@@](C)(OC)[C@@H](O)[C@H](C)O4)[C@@H](C)C(=O)O3)nn2)cc1,4,4,64,> 128,1,32,16,16,8,32,–,–,–,64,8,8 - 16,8 - 16,8 - 16,8 - 16,8 - 16,–
COc1cccc(-n2cc(COC[C@H]3CN(C)C[C@@H](C)[C@@H](O)[C@H](C)C[C@@](C)(OC)[C@H](O[C@@H]4O[C@H](C)C[C@H](N(C)C)[C@H]4O)[C@@H](C)[C@H](O[C@H]4C[C@@](C)(OC)[C@@H](O)[C@H](C)O4)[C@@H](C)C(=O)O3)nn2)c1,≤ 0.25,0.5,64,32,≤ 0.25,> 256,> 256,> 256,128,128,60,> 128,>512,–,–,–,–,–,–,–,–
CO[C@]1(C)C[C@@H](C)[C@H](O)[C@H](C)CN(C)C[C@@H](COCc2cn(-c3ccc(C(C)C)cc3)nn2)OC(=O)[C@H](C)[C@@H](O[C@H]2C[C@@](C)(OC)[C@@H](O)[C@H](C)O2)[C@H](C)[C@H]1O[C@@H]1O[C@H](C)C[C@H](N(C)C)[C@H]1O,4,4,64,128,1,32,32,16,16,16,–,–,–,–,–,8 - 16,8 - 16,8 - 16,8 - 16,8 - 16,–
CCCCc1ccc(-c2cn(C[C@H]3COC(=O)[C@H](C)[C@@H](O[C@H]4C[C@@](C)(OC)[C@@H](O)[C@H](C)O4)[C@H](C)[C@@H](O[C@@H]4O[C@H](C)C[C@H](N(C)C)[C@H]4O)[C@](C)(OC)C[C@@H](C)[C@H](O)[C@H](C)CN3C)nn2)cc1,16,4,> 128,> 128,8,16,> 256,> 256,16,16,–,–,–,–,–,8 - 16,8 - 16,8 - 16,–,–,–

# Source: ChEMBL document CHEMBL4334458, “Design, synthesis and antibacterial evaluation of novel 15-membered 11a-azahomoclarithromycin derivatives with the 1, 2, 3-triazole side chain” (Eur J Med Chem, 2019)
